DENV2 CPE: protects cells from dengue virus 2 cytopathic effect. DENV2-infected cells, cytopathic effect rescue, plate reader. CPE inhibition, % at 9.99 µM. hit rate 1.7% among 350,000. AID 651640; in the data active = CPE inhibition above about 20%, passing the limit was not always enough; inconclusive = no clear call, values can overlap the other calls; tested in BHK-21 cells;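 note: 0% = median of neutral control wells and 100% = median of positive control wells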
FGF22 binding: binders of recombinant human FGF22 by thermal shift | activity (Tm shift, normalised), % at 9.99 µM | hit rate 1.5% among 340,000 | SYPRO orange fluorescence; percent of sucrose octasulfate shift, DMSO zero;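 active = mean Tm shift, scaled 0 neutral to 100 positive control, at about 1.3% or above, every replicate too, limit read from the data; inconclusive = no clear call, values can overlap the other calls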
Target sequence (Q9HCT0 whole entry, looked up): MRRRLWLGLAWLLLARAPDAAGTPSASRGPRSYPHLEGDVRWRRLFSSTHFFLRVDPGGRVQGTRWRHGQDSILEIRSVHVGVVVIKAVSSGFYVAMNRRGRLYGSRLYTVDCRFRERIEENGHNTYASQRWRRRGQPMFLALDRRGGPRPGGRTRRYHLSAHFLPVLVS
ARNT-TACC3 inh: disrupts binding between human ARNT and TACC3; AlphaScreen His-ARNT PAS-B/GST-TACC3 binding, luminescence; TACC3 fragment carries E629A point mutation; inhibition, % at 9.99 µM; AID 623870; Q9Y6A5; hit rate 0.66% among 390,000;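 active = mean inhibition of replicates at least 50% and at least half of replicates each reaching 50%; inconclusive = half or more replicates reach 50% but mean below 50%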;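 note: 0% = complete ARNT plus TACC3 wells and 100% = ARNT alone without TACC3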
XiGFP reactiv: reactivates the inactive X chromosome in mouse fibroblasts; activation, % at 7.58 µM; hit rate 0.055% among 360,000; AID 743238; XiGFP mouse fibroblasts, % GFP-positive cells imaging, 3 d; cells co-treated with 5-aza-dC sensitizer; scaled so ellipticine positive control = 100%;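 active = mean normalized replicate activation at least 10% and every replicate at or above 10%; inconclusive = only one of the two criteria met; inactive = mean below 10% and not all replicates reach 10%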;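 note: 0% = median of on-plate neutral control wells and 100% = ellipticine 6 µM median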
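Assay system: SV40-immortalized XiGFP fibroblast cells, line 68-5-11; buffer or medium: DMEM plus 5-aza-dC sensitizer; compound: one concentration, pinned; timing: compounds 3 days, fix/stain 15 min at room temperature; benchmarks: positive control ellipticine, 6 µM final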
FN deposition inh: fibronectin deposition inhibition | AH1F fibroblasts, Alexa488-fibronectin deposition fluorescence, overnight | inhibition, % at 12.6 µM | hit rate 0.086% among 350,000;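 active = mean inhibition across replicates of 30% or more, regardless of how many single replicates reach that level; inconclusive = mean under 30% yet at least half of replicates reach 30%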;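 note: positive control wells lacked labelled fibronectin entirely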
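Schedule: 1 h cell adhesion before compound, then overnight fibronectin incubation; test system: AH1F fibroblast monolayer depositing Alexa488-labelled fibronectin into matrix; quantity: 10000 AH1F cells per well; probe or stimulus: fluorescent fibronectin at 24 nM final; signal: fluorescence, ex 485 nm, em 525 nm; evaluation: percent inhibition as loss of matrix-bound fibronectin fluorescence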
SIRT5 inh: inhibitors of human sirtuin-5 desuccinylase; Q9NXA8; hit rate 1.1% among 330,000; Purified SirT5, succinyl-peptide AMC, trypsin-coupled fluorescence; inhibition, % at 15 µM; AID 652115; in the data active = inhibition above about 15%; inconclusive = no clear call, values can overlap the other calls
Target sequence (Q9NXA8 whole entry, looked up): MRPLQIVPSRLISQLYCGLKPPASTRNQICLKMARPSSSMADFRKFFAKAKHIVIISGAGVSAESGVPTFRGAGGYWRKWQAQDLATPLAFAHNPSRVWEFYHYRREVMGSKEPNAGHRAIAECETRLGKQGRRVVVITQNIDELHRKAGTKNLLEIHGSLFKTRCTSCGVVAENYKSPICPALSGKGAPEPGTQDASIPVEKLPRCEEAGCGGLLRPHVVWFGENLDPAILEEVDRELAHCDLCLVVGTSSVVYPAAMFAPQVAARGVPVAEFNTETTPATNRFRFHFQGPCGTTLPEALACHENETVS
The depositor's hits bear a star; u = inconclusive; x = not tested or not shown; ! = not active in a repeat. Shown are actives, neighbours in structure and some others; about 3.8% of the full set was active somewhere.

SMILES	DENV2 CPE	FGF22 binding	ARNT-TACC3 inh	XiGFP reactiv	FN deposition inh	SIRT5 inh
CCCc1cc(NCCCn2ccnc2)n2nc(C)c(-c3ccccc3)c2n1	-9	0	9	0	-4	18*
CNC[C@H]1Oc2c(NS(=O)(=O)c3ccc(F)cc3)cccc2C(=O)N([C@H](C)CO)C[C@@H]1C	-2	0	30	-1	15	x
COc1ccc(-c2cn(CC[C@@H]3CC[C@H](NC(=O)Cc4ccccn4)[C@@H](CO)O3)nn2)cc1	22*!	-1	12	1	-4	8
C[C@H]1CCCCO[C@H](CN(C)C(=O)Nc2ccc(F)cc2)[C@@H](C)CN([C@@H](C)CO)C(=O)c2cc(NC(=O)Nc3ccc(F)cc3)ccc2O1	46*	0	1	1	1	6
Cn1c(N)c(C(=O)COC(=O)C2CCC(C(C)(C)C)CC2)c(=O)n(C)c1=O (stereo not given)	x	x	-7	x	x	x
COc1ccc(S(=O)(=O)N(C)C[C@H]2Oc3c(NS(=O)(=O)c4c(C)noc4C)cccc3C(=O)N([C@@H](C)CO)C[C@H]2C)cc1	-4	-1	4	1	x	0
CCCc1cn([C@H]2C[C@@H]3O[C@H](CO)CC[C@@H]3O[C@@H]2CCc2ccc(-c3ccccc3C#N)cc2)nn1	28*	x	x	x	x	1
Fc1ccc(C(CCNCc2ccccn2)c2ccc(Cl)cc2)cc1 (stereo not given)	x	x	48*	x	x	x
C[C@H](CO)N1C[C@H](C)[C@@H](CN(C)C(=O)Nc2ccc(F)cc2)Oc2ncc(-c3ccc(F)cc3)cc2C1=O	24*!	1	1	0	1	-3
CC(O)[C@H]1CN=C(N)N1CC1CCCCC1 (stereo not given in full)	3	0	-4	1	5	16*
CCOc1ccccc1C(=O)N/N=C/c1c[nH]c2ccccc12	-1	0	3	0	15	-5
CC(C)NC(=O)N(C)C[C@@H]1Oc2ccc(N)cc2CC(=O)N(C)C[C@@H]1C	x	x	x	0	-4	x
O=C(Cc1ccc(F)cc1)Nc1cccc(-c2ccc3nncn3n2)c1	1	44*	-5	0	-4	-2
CCOc1ccc2ccccc2c1C(=O)N1CCN(c2ccccc2)CC1	-10	0	2	x	x	19*
COc1cccc2sc3cc(C#Cc4ccccn4)ccc3c(=O)c12	-13	0	13	0	6	-2
CCNC(=O)C[C@H]1CC[C@H]2[C@@H](COc3ccc(NC(=O)Nc4cccc(OC)c4)cc3C(=O)N2C)O1	-4	0	5	0	-3	x
COCCNC(=O)C[C@@H]1CC[C@H](NS(=O)(=O)c2ccc(C)cc2)[C@H](CO)O1	3	0	-14	0	-14	-3
COc1ccc(NC(=O)CN(C)C(=O)c2cccc(S(=O)(=O)N3CCCc4ccccc43)c2)cc1	8	-1	-3	0	2	-7
C[C@H](CO)N1C[C@H](C)[C@@H](CN(C)S(C)(=O)=O)Oc2ccc(NC(=O)CCCCCC(=O)Nc3ccccc3N)cc2C1=O	5	0	x	0	x	x
C[C@@H]1CN([C@H](C)CO)C(=O)Cc2cc(NS(=O)(=O)c3ccccc3)ccc2O[C@H]1CN(C)Cc1ccc(-c2ccccc2)cc1	0	0	5	0	x	15*
O=C(O)c1ccc(-c2ccc(/C=c3/sc4nc5ccccc5n4c3=O)o2)cc1Cl	1	0	x	0	7	24*
CC(=O)O[C@H]1CC[C@@]2(C)[C@@H](CC[C@H]3[C@@H]4CC[C@H](C(C)O)[C@@]4(C)CC(=O)[C@@H]32)C1 (stereo not given in full)	37*	0	0	0	13	23*
O=C(C[C@H]1C[C@H]2c3cc(NC(=O)C4CCC4)ccc3O[C@H]2[C@@H](CO)O1)NCc1ccccc1	14	0	-11	0	4	1
O=C(C1CCC1)N1CC2(C1)[C@@H](c1ccccc1)[C@@H](CO)N2C(=O)NC1CCCC1	31*	1	x	0	x	0
C[C@@H]1CN([C@@H](C)CO)C(=O)c2cc(NC(=O)Nc3cccc4ccccc34)ccc2O[C@@H](C)CCCCO[C@@H]1CN(C)C(=O)Nc1ccccc1	0	x	0	0	14	-3
SMILES	DENV2 CPE	FGF22 binding	ARNT-TACC3 inh	XiGFP reactiv	FN deposition inh	SIRT5 inh
CCC(=O)Nc1ccc2c(c1)C(=O)N(C)C[C@@H](OC)[C@@H](C)CN(C(=O)CC)[C@@H](C)CO2	2	0	1	0	3	-4
COc1ccc(-c2cc(=O)oc3cc(OC(C)C(=O)NCc4ccccn4)ccc23)cc1 (stereo not given)	-4	49*	34	x	x	x
Nc1nnc(CC(=O)N/N=C/c2ccc(-c3cccc(C(=O)O)c3)o2)s1	1	0	28	0	5	20*
C[C@@H]1CN([C@H](C)CO)C(=O)c2cc(NC(=O)CCN3CCOCC3)ccc2O[C@@H]1CN(C)C(=O)Nc1cccc2ccccc12	0	0	4	0	x	9
O=C(CCl)N=c1sccn1Cc1ccc(Cl)cc1Cl	-11	44*	-11	1	25	-6
COc1cc(/C=C/C(=O)O)ccc1OCc1ccc([N+](=O)[O-])cc1	-5	43*	-5	0	2	0
CCOC(=O)[C@]12CCCC=C1N(CCc1ccc(OC)c(OC)c1)C(=O)[C@H](CC(=O)NCCCN1CCCC1=O)C2	-3	0	x	0	-1	x
COc1ccc(CCN2CC(C(=O)N(C)CCn3nc(C)cc3C)CCC2=O)cc1 (stereo not given)	0	0	1	0	7	0
CCCCOCCCNC(=O)C[C@@H]1C[C@@]2(C(=O)OCC)CCCC=C2N(CCc2ccc(OC)c(OC)c2)C1=O	28*	0	x	0	23	-2
C[C@H](CO)N1C[C@H](C)[C@@H](CN(C)S(=O)(=O)c2cccs2)Oc2ccc(NS(C)(=O)=O)cc2CC1=O	-9	-1	-10	-1	-9	8
O=C(c1ccccc1F)N1CC[C@H]2[C@H](CO)Nc3ccc(C#Cc4ccccc4)cc3[C@H]21	3	0	-10	0	6	9
CCCn1cc(S(=O)(=O)c2ccc(C)cc2)c(=O)c2cc(OC)ccc21	-1	0	-22	0	5	1
Cn1ccnc1Sc1ccccc1[N+](=O)[O-]	-2	43*	-10	0	3	-1
CCC(C(=O)Nc1cccc(C(=O)O)c1C)c1ccccc1 (stereo not given)	1	43*	x	0	-4	-1

Screens as filed in PubChem BioAssay.
